The subject of this series is MS2 coat protein. Briefly: apparent Kd, MS2 coat protein; higher = weaker binding; RNA-MaP array. The gist of the method:
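Designed RNAs were produced on an Illumina sequencing chip by transcription of sequenced DNA templates. Binding to fluorescently labeled MS2 coat protein (1.5 nM to 3 μM) was measured at room temperature with or without input ligand. The apparent Kd is the median of per-cluster binding-curve fits. Designs were excluded when measured on fewer than 10 clusters.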

The mark [1] stands for this setting: designed as: OFF switch for flavin mononucleotide, no ligand.
The mark [2] stands for this setting: ligand present: flavin mononucleotide, designed as: OFF switch for flavin mononucleotide.
The mark [3] stands for this setting: designed as: ON switch for flavin mononucleotide, no ligand.
The mark [4] stands for this setting: ligand present: flavin mononucleotide, designed as: ON switch for flavin mononucleotide.
Setting [5] is: designed as: OFF switch for theophylline, no ligand.
The mark [6] stands for this setting: ligand present: theophylline, designed as: OFF switch for theophylline.
The mark [7] stands for this setting: designed as: OFF switch for tryptophan, no ligand.
The mark [8] stands for this setting: ligand present: tryptophan, designed as: OFF switch for tryptophan.
Setting [9] is: designed as: ON switch for theophylline, no ligand.
Where [10] appears, read: ligand present: theophylline, designed as: ON switch for theophylline.
The mark [11] stands for this setting: designed as: ON switch for tryptophan, no ligand.
Setting [12] is: ligand present: tryptophan, designed as: ON switch for tryptophan.

For orientation: apparent Kd means the concentration giving half-maximal binding under the conditions of the assay.

As for “CUCGCGUGAGGAUAUGCCACGCCCGAAAGGCCGGGUCAUCGGCAGAAGGCACAUGAGGAUCACCCAUGUAUCGC”, the “apparent Kd” value amounted to 13.3 nM under setting [1] and 63.9 nM under setting [2].
The matching figures for “AAGAAAUUCUCACAUGAGGAUCACCCAUGUCCACACGACUAGAGAAGGGCCUUCUACGUGCACUGGCAGGAUAUCUAACCGGGA”: 140 nM and 87.5 nM.
The matching figures for “UAAUAGAAAGGAUAUACAUAGGUUGGCUAAUGACGUUCCGAACAUGAGGAUCACCCAUGUAGAAGGUUCUGCGU”: 12.4 nM and 29.5 nM.
As to “UGAUUAUACUUUGAGGAUAUACUAGGACUCACAUGAGGAUCACCCAUGUGUGCGGCUAUACGAGCGUAGAAGGCAAAUACUCCGGC”, the “apparent Kd” value under setting [3] came out at 9.31 nM and the “apparent Kd” value under setting [4] was determined as 7.91 nM.
Regarding “GGGACCACUCUUGGGCCGCUGACAUGAGGAUCACCCAUGUAUAGAAGGAGGGUGGCUAAUCACACCUAGGAUAUAUACAAGACU”, the “apparent Kd” value is 12 nM under setting [1] and 11 nM under setting [2].
The matching figures for “GUGGGCGCUGAGAAGGACCGGAGACGCCGAUUGGUAGGAUAUCAGAAAGGUGCCGGUGAUUACAUGAGGAUCACCCAUGUAUGG”: 22.8 nM and 20.2 nM.
The matching figures for “UUAUCGGUCUCAGGAUAUCAGUAUCACUCAUUAUGAGAAGGGAGACACUCCGGAACAUGAGGAUCACCCAUGUGGGCCUUGGGU”: 172 nM and 103 nM.
Turning to “AAGUUACACAAGAAGGAGGGCGACUUUUUCACAUGAGGAUCACCCAUGUAUCCUCUUGGAGGAACCUAGGAUAUUGCUAAGCGU”, the “apparent Kd” value is, setting by setting: under setting [1], 175 nM; under setting [2], 170 nM.
Regarding “ACUGCUGUAGGAUAUCAACGAAAUAACAUGAGGAUCACCCAUGUGGCAGUGAUCAGCAGUUGAGAAGGACAUGGCC”, the “apparent Kd” value turned out to be 10.9 nM under setting [1] and 11.3 nM under setting [2].
Turning to “CCCGGUGACUAGAAGGCGCCACAUGAGGAUCACCCAUGUAUCAAAGACCGGUGAUUGCCGACGGGCGAGGAUAUAGGUGCGACG”, the “apparent Kd” value was found to be 8.18 nM under setting [1] and 14.5 nM under setting [2].
In the case of “AGAACCCAAGAGGAUACCAGAACGACAAUCAAAUCUUUUUACAUGAGGAUCACCCAUGUUUUCCCUUGGCAGCCUCAUGCACGAC”, the “apparent Kd” value was 72.1 nM under setting [5] and 60.8 nM under setting [6].
Regarding “AGGACAUGAGGAUCACCCAUGUGAUGACAUUUCCUAGAACCGAAGGAUAUGCAAACGGAACCCGCGCAGAAGGUCGCUAACCUU”, the “apparent Kd” value is, setting by setting: under setting [1], 57.5 nM; under setting [2], 42.5 nM.
On to “UCCCGAAAGAAGAAGGGUACACCGAGCUGGUAACACAGCAAAACAUGAGGAUCACCCAUGUCUGAACAGGAUAUUCCGCGAGUA”, for which the “apparent Kd” value came to 31.9 nM under setting [3] and 25.5 nM under setting [4].
With “CACAUGAGGAUCACCCAUGUCGCGGUGUGACCGAUACUCGAAUAGGAUAUGCUUGACACUUCGUGGCAGAAGGAUUGAGGUUCG”, the “apparent Kd” value under setting [1] came to 76.6 nM and the “apparent Kd” value under setting [2] was found to be 54.9 nM.
The matching figures for “GAAAUAGUAGUUAGGAUAUGUAAUUGAAGACAUAUACAGAAGGAACAUGAGGAUCACCCAUGUAUUGGGAUGGA”: 196 nM and 126 nM.
With “CCAUUGCAUGGAGGAUAUGAGCAGUAAGUACUCUCAGAAGGCCACGGAGUAAACAAACCAUCUUACAUGAGGAUCACCCAUGUA”, the “apparent Kd” value under setting [3] was 13 nM and the “apparent Kd” value under setting [4] turned out to be 7.69 nM.
For “AGGGCACAUGAGGAUCACCCAUGUAAGGAUAUGGACUUUUUUGCUGUAGUAAUCAUCUCCAGAAGGUACGUCUU”, the “apparent Kd” value is 24.4 nM under setting [1] and 19.6 nM under setting [2].
As for “UGUCACUGUUUGGUUCAAUGAAGAAGAAUUCGAGGACCGGUACGGCCGCCACUCGCUAUGCAACAUGAGGAUCACCCAUGUAAAA”, the “apparent Kd” value under setting [7] came out at 15.8 nM and the “apparent Kd” value under setting [8] amounted to 15.3 nM.
Turning to “GUCACACAGUAGGAUACCAGCGUGGCUUAUCCCUGAUCGUACAUGAGGAUCACCCAUGUCCGCCCUUGGCAGCCUCCUGCUCGGA”, the “apparent Kd” value under setting [5] is 12.7 nM and the “apparent Kd” value under setting [6] came out at 34.5 nM.
“AUAAUAACAUGAGGAUCACCCAUGUCCUCUUGGCGGCGGCUUAGAAGGUCGACUACUUUUCUUUCGAAGGAUAUAACCUGUUCU”: the “apparent Kd” value reads like this: under setting [1], 913 nM; under setting [2], 733 nM.
The matching figures for “CAUAUCAAUUCAGGAUAUUCUGUUUAAUACAUGAGGAUCACCCAUGUCCUCCAAAGAUUAGCAAGGAAGAAGGGAAGUAAACAG”: 82.2 nM and 69 nM.
Turning to “GGAUACUUUGGAGGAUAUAAUUUUAUCAUCACUUGUGAUCGAUGACAUGAGGAUCACCCAUGUAAUUAGAAGGCCAUUAAUUAC”, the “apparent Kd” value under setting [3] was 239 nM and the “apparent Kd” value under setting [4] amounted to 38.4 nM.
As for “AGGACGUCAGGAUAUUCUAUGUGGCUCUAAUGGCCGACCAUGAAGAAGGGACAUGAGGAUCACCCAUGUGAGCU”, the “apparent Kd” value worked out at 25.7 nM under setting [1] and 50.1 nM under setting [2].
As to “CAAUUUCGAAUAGAUACCAGCUGUCAUAAACACAUGAGGAUCACCCAUGUGCUUCUCGUCAGCCCUUGGCAGCUAUAACUAGAGC”, the “apparent Kd” value is, setting by setting: under setting [9], 15.8 nM; under setting [10], 10 nM.
Regarding “CUAAUGGUUGCAGGAUAUCGAAAACCGCACAUGAGGAUCACCCAUGUCGCUAAGCGUGACAUAGUCGAGAAGGGCAUGACAACU”, the “apparent Kd” value is, setting by setting: under setting [1], 37.3 nM; under setting [2], 14.8 nM.
The matching figures for “CCUUAGUGAGGAUAUGCAUAGCCUUGGCGGCCAGGAGCCAAGCAGAAGGCACAUGAGGAUCACCCAUGUCCGGU”: 16.6 nM and 22.8 nM.
Regarding “UGUCGUAAAGGAUAUACAUGAGGAUCACCCAUGUCGGCCGUUAGGCCGUAAGGUGUGCGUAGAAGGUUACAUUG”, the “apparent Kd” value under setting [1] came out at 191 nM and the “apparent Kd” value under setting [2] amounted to 149 nM.
For the sequence “AUGCACGGGCUAAUCUGCGAUUGGCACGAUACCAGAGAUCAAGACCUCCCUUGGCAGCGUGUCACAUGAGGAUCACCCAUGUGGA”, the “apparent Kd” value runs as follows: under setting [5], 131 nM; under setting [6], 94.8 nM.
As to “CGCUAACAUGAGGAUCACCCAUGUGAGGAUAUUCGCGGCGGACCGGGCUUUGGCGCUCGAAGAAGGCACAACGG”, the “apparent Kd” value is, setting by setting: under setting [1], 12.8 nM; under setting [2], 24.5 nM.
Take “GCAGACAUGAGGAUCACCCAUGUACUUGGGCGAGGACCGGUACGGCCGCCACUCGUAGACUUGACGAGGAAAUGUUCUCGCAGGG”: the “apparent Kd” value runs as follows: under setting [11], 22.4 nM; under setting [12], 19.1 nM.
As to “AGCUUAAUUAUAGGAUAUGAGAGGACAUGAGGAUCACCCAUGUAGAUGUUUGCCACAUAGCCAGUUCAGAAGGAUAGAGCACCA”, the “apparent Kd” value reads like this: under setting [1], 24.9 nM; under setting [2], 19.4 nM.
The matching figures for “UUCACAGUGCAAGGAUAUGACAGUUUACAUGAGGAUCACCCAUGUUGGUCCUAUUCAGAAUGAGAUCAGAAGGUGCUAAUAUGU”: 18.6 nM and 36.1 nM.
The matching figures for “AAAAUUGAAGGAUAUACAUGAGGAUCACCCAUGUGCAACAUAUUUGAAUGGCCUCACGGUAGAAGGUCAAAACG”: 6.83 nM and 7.52 nM.
The matching figures for “GUUAGUCCACGAGGAUAUCGAAAUCGGCCCAGUGAAUUUUCACAUGAGGAUCACCCAUGUCAUAUCGAGAAGGCGUCUGAAAGC”: 35.7 nM and 41.9 nM.
For the sequence “AGAGCACAUGAGGAUCACCCAUGUUAGGAUAUAAGUCUGGAUCUACCUGAGCCCGAUCUUAGAAGGAACGGUGU”, the “apparent Kd” value under setting [1] was determined as 11 nM and the “apparent Kd” value under setting [2] stood at 11.6 nM.
The matching figures for “UAACCAUGCAAAGGAUAUCCAAUACUAUGAGACGGAGAAGGUAGAAACAUGGAGAAUUCCUACAUGAGGAUCACCCAUGUUAGA”: 387 nM and 245 nM.
The matching figures for “GAUCCGCUCGAGAAGGUCGUCGGGCACCGAGUCGAAGGAUAUCGAGAAUGAAGACAUGAGGAUCACCCAUGUGAGGAGCGAUCC”: 136 nM and 126 nM.
Take “AAUGUGUAAGGAUAUACCGUUCAGUCUCUCCACAAUCGAUGGUAGAAGGUACAUGAGGAUCACCCAUGUGAGGA”: the “apparent Kd” value is, setting by setting: under setting [1], 14.9 nM; under setting [2], 15.2 nM.
The matching figures for “GACAUGAGGAUCACCCAUGUUAAAGAUCCCAGCAUGCAACUCAGAAGGCUAAACUGUGGAUAGAAAGAGGAUAUGAGUUUAUAC”: 9.62 nM and 9.57 nM.
On to “AUGCCACCAUACCGCAGUAAUACAUGAGGAUCACCCAUGUAGGAGGAUAUACUUUUGGUAAUGAUGUAGAAGGCCUAGUGGUAC”, for which the “apparent Kd” value under setting [3] turned out to be 5.91 nM and the “apparent Kd” value under setting [4] turned out to be 6.09 nM.
Consider “CAACUGCUUGAGCUUACUUAUUGGACUUCCCGAGGACCGGUACGGCCGCCACUCGCAGGGACACAUGAGGAUCACCCAUGUAAAG”, for which the “apparent Kd” value came out at 15.7 nM under setting [7] and 16.2 nM under setting [8].
Turning to “CCGCGCGUAGGAUAUACUAGUGUAUCAGUCGGUAUUGGAAAACAUGAGGAUCACCCAUGUAGAAGGACGCUAAU”, the “apparent Kd” value is, setting by setting: under setting [1], 8.4 nM; under setting [2], 10.5 nM.
As to “GGGCACAUGAGGAUCACCCAUGUCCAACGGCGAGGACCGGUACGGCCGCCACUCGGUAUAAGCUUCGAAAAGGAGGAUCCUGCAG”, the “apparent Kd” value under setting [11] is 38.4 nM and the “apparent Kd” value under setting [12] came to 30.9 nM.
As for “AUCUGGAGAGGAUAUUGAUCGGAACACAUGAGGAUCACCCAUGUGAGCCCUCGUGUCCCUCAAGAAGGCUCGGGCG”, the “apparent Kd” value was 5.73 nM under setting [1] and 7.71 nM under setting [2].
The matching figures for “GUGAGACAUGAGGAUCACCCAUGUUAGGAUAUAAAAGGCAAACGUAAUGGCGAGGUUAAUAGAAGGAACAGAAA”: 15.6 nM and 11.9 nM.
Regarding “GGAAUGUCAGGAUAUCUAAUUACCCAGAAAGAUAUGGAACCAGAGAAGGGACAUGAGGAUCACCCAUGUAUAAC”, the “apparent Kd” value was determined as 10.2 nM under setting [1] and 12.4 nM under setting [2].
Regarding “GAAGAUCCGUAAGAUACCAGUGCAGAUCGGCACAUGAGGAUCACCCAUGUAAAGCAAGAACACCCUUGGCAGCUUUCGUAACAAC”, the “apparent Kd” value turned out to be 158 nM under setting [9] and 10.3 nM under setting [10].
